Screens deposited in PubChem BioAssay by several laboratories.
MEKK2wt PB1 HTS – raises or lowers MEK5 binding to wildtype human MEKK2 PB1 domain; binding response (% of control), % at 10 µM; bead flow cytometry, Alexa488-MEK5 binding to MEKK2 WT; actives lie on both sides; 290,000 tested, 1.1% active; Q9Y2U5; in the data active = binding response below about 67% or above about 130%
Apaf1 inhib – blocks human Apaf-1 apoptosome activity; inhibition, % at 20 µM; reconstituted apoptosome caspase-3 activity, DEVD-Rh110 fluorescence; 330,000 tested, 0.71% active; active = inhibition of at least 40% at 20 µM;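 also: plate controls were DMSO wells for no effect and DEVD-CHO caspase inhibitor wells for full effect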
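System – cell-free apoptosome with Apaf-1, procaspase-3 and caspase-9 · Buffer or medium – pH 7.5 Hepes buffer with CHAPS, BSA, DTT · Also added – cytochrome c with DEVD-Rh110 · Times – 30 min compound preincubation, 50 min activation, room temperature · Technique – Rh110 fluorescence intensity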
MEKK3 PB1 HTS – modulators (inhibitors or enhancers) of MEK5 binding to human MEKK3 PB1 domain; Q99759; bead-based flow cytometry, Alexa488-MEK5 binding to MEKK3; actives lie on both sides; 0 = blocked by unlabeled MEK5, 100 = vehicle; binding response (% of control), % at 10 µM; 290,000 tested, 1.4% active;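 active = binding response more than 3 SD above or below the average of its plate-row segment, actives on both sides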;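 also: Alexa488 bead fluorescence after subtracting the streptavidin-only scavenger bead signal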
DSG3 Ab inh – inhibitors of pemphigus antibody binding to human desmoglein-3; P32926; DSG3-coupled beads, scFv-anti-DSG3-GFP binding, flow cytometry; active compounds read low; binding (percent of control), % at 10 µM; 310,000 tested, 0.48% active; AID 588358;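 active = binding more than 3 SD below its plate's average and above zero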;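 also: hits lower antibody fragment binding to DSG3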
MEKK2 mut-MEK5 – signal of MEK5 binding to mutant human MEKK2 PB1 domain | 290,000 tested, 0.35% active | percent response, % at 10 µM | bead flow cytometry, Alexa488-MEK5 binding to MEKK2 mutant | AID 1530; in the data active = percent response above about 24%, passing the limit was not always enough
UBC13 inh – blocks human UBC13 polyubiquitin chain formation; P61088; inhibition, % at 20 µM; 330,000 tested, 0.47% active; TR-FRET; AID 485273; in the data active = inhibition above about 45%, passing the limit was not always enough
MEKK2wt confirm – raises or lowers MEK5 binding to wildtype human MEKK2, retest | shares compounds with MEKK3 PB1 HTS | bead flow cytometry, Alexa488-MEK5 binding to MEKK2 WT; actives lie on both sides | binding response (% of control), % at 10 µM | 5,900 tested, 2.4% active; in the data active = binding response below about 16% or above about 210%; inactive = in between
MEKK2mut confirm – signal of MEK5 binding to mutant human MEKK2, retest | bead flow cytometry, Alexa488-MEK5 binding to MEKK2 mutant | percent response, % at 10 µM | shares compounds with MEKK3 PB1 HTS | AID 1893 | 5,900 tested, 2% active; in the data active = percent response mostly above about 71%, no sharp cut-off; inactive = mostly below about 38%;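 also: higher means compound restores mutant binding toward wildtype level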
MEKK3-MEK5 inh – MEKK3-MEK5 PB1 inhibition, single concentration confirmation; 5,900 tested, 1.8% active; AID 1894; shares compounds with MEKK3 PB1 HTS; binding response (% of control), % at 10 µM; bead flow cytometry, Alexa488-MEK5 binding to MEKK3; active compounds read low;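 active = binding response below 72% of control, or above a set upper limit, though filed actives all read lower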;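 also: 100% = DMSO only wells and 0% = binding blocked by excess unlabeled MEK5; lower values mean stronger disruption of MEK5 binding to MEKK3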
* = called active by the depositor; nt = no result shown; [ ] = another dose, or the depositor's remark. Most compounds without a hit are left out; they make up all but 3.2% or so of the library.

SMILES	MEKK2wt PB1 HTS	Apaf1 inhib	MEKK3 PB1 HTS	DSG3 Ab inh	MEKK2 mut-MEK5	UBC13 inh	MEKK2wt confirm	MEKK2mut confirm	MEKK3-MEK5 inh
Cc1ccc(C2CC(c3cccs3)=NN2S(=O)(=O)c2ccc(C)cc2)cc1 (stereo unspecified)	61.0*[inhibitor]	-5.9	102.0	131.6	9.0	5.4	94.0	-1.0	101.0
CCc1ccc(NC(=O)CSc2nnc(CNC(=O)c3c(F)cccc3Cl)o2)cc1	3.0*[inhibitor]	1.5	3.0*[inhibitor]	85.8	-24.0	0.9	104.0	3.0	101.0
COCCCNC(=O)C[C@H]1C[C@H](C(=O)N2CCCCC2)[C@@]2(CCc3ccccc3)c3[nH]c4cc(-c5ccco5)ccc4c3CCN2C1=O	nt	31.0	nt	92.5	nt	nt	nt	nt	nt
CCC1(CC)NC(=O)N(CC(=O)OC(C)C(=O)Nc2cc([N+](=O)[O-])ccc2OC)C1=O (stereo unspecified)	106.0	9.8	106.0	110.9	-2.0	0.6	nt	nt	nt
C#CCOCCOCCOCCNc1nc(N2CCN(C(=O)[C@H]([C@@H](C)CC)n3cc([C@@H](N)CO)nn3)CC2)nc(N2CCN(C(=O)[C@H]([C@@H](C)CC)n3cc([C@@H](N)Cc4ccc(O)cc4)nn3)CC2)n1	134.0*	2.4	103.0	105.0	22.0	8.5	112.0	8.0	100.0
CCN1CCN(c2cc(-c3ccccc3)nc3cc(-c4cccc(F)c4)nn23)CC1	146.0*	15.6	122.0*	114.3	49.0*	38.0	182.0	39.0	108.0
COCCN1C(=O)/C(=C/c2ccc(N3CCCC3)cc2)SC1=S	59.0*[inhibitor]	-17.7	87.0	264.0	-22.0	-120.4	50.0	-32.0	88.0
COc1cc2c(cc1OC)CN(CC(=O)Nc1cccc([N+](=O)[O-])c1)CC2	110.0	32.1	108.0	110.7	10.0	1.0	nt	nt	nt
Cc1cc(C)n2nc(SC(C)C(=O)N3CC(C)OC(C)C3)nc2n1 (stereo unspecified)	nt	-0.8	nt	93.0	nt	-11.2	nt	nt	nt
C/C(=N\NC(=O)c1ccncc1)c1cc2ccccc2oc1=O	105.0	5.1	110.0	93.7	-1.0	-7.6	nt	nt	nt
COc1cc2ccccc2cc1C(=O)N1CCN(C(C)=O)CC1	96.0	-1.6	93.0	91.9	-6.0	-1.1	nt	nt	nt
CCCCC(=O)OCc1c(-c2ccccc2)ncc2ccccc12	nt	18.5	nt	101.5	nt	4.6	nt	nt	nt
O=C(NNC(=O)C1CCC1)c1ccc(F)cc1	nt	nt	nt	100.2	nt	nt	nt	nt	nt
Cc1ccc(NC(=O)/C(=C/c2cccc([N+](=O)[O-])c2)NC(=O)C2CCCCC2)c(C)c1	2.0*[inhibitor]	-18.0	1.0*[inhibitor]	118.4	-21.0	-1.3	107.0	3.0	103.0
CNC(=O)CSc1nnc(-c2ccco2)n1-c1cc(C)ccc1C	106.0	-12.9	103.0	97.1	32.0*	5.6	110.0	0.0	106.0
Cc1c(Cl)ccc2c(C(=O)NCCCn3nccc3C)cc(-c3ccccn3)nc12	98.0	16.1	95.0	103.5	-6.0	-2.1	nt	nt	nt
COc1ccc(N2CCN(C(=O)c3cc4c(s3)-c3ccccc3S(=O)(=O)C4)CC2)cc1	-10.0*[inhibitor]	-11.0	82.0	90.8	-19.0	4.6	101.0	5.0	104.0
CN1CCN(CCC(=O)Nc2ccc(C3CCCC3)cc2)CC1	142.0*	10.3	92.0	99.0	26.0	7.6	110.0	5.0	107.0
COc1cccc(/C=N/NC(=O)CCCc2ccc(OC)c(C)c2)c1	110.0	23.2	156.0*	86.2	1.0	6.7	102.0	2.0	104.0
COc1cccc(OC)c1C(=O)Nc1sc2c(c1C(N)=O)CCN(Cc1ccccc1)C2	99.0	7.6	102.0	101.1	2.0	1.5	nt	nt	nt
Cc1ncc(CO)c(/C=N/NC(=O)c2ccccc2Br)c1O	5.0*[inhibitor]	-9.7	99.0	84.4	2.0	7.4	101.0	2.0	105.0
Cc1ccc(Nc2nc(CSc3nnc(-c4ccc(F)cc4)n3C)cs2)cc1	3.0*[inhibitor]	11.9	1.0*[inhibitor]	106.0	-8.0	3.0	99.0	-1.0	100.0
